Assay results from ChEMBL document CHEMBL5385854, “Discovery of PPARγ and glucocorticoid receptor dual agonists to promote the adiponectin and leptin biosynthesis in human bone marrow mesenchymal stem cells” (Eur J Med Chem, 2023).
Calls of active or inactive are those of the source. The rule behind the calls is not given here.

Columns and labels:
[1] = Induction of adiponectin biosynthesis in human BMMSC cells assessed as adiponectin level at 10 uM measured after 7 days by ELISA (IDX Control = 100 +/- 57 pg/ml); format: functional, Mesenchymal stem cells; conditions: time 7 day
[2] = Induction of leptin biosynthesis in human BMMSC cells assessed as leptin level at 10 uM measured after 7 days by ELISA (RVB = 18 + /- 18 pg/ml); format: functional, Mesenchymal stem cells; conditions: time 7 day
[3] = system: Mesenchymal stem cells; experiment: Induction of adipogenesis in human BMMSC cells assessed as increase in lipid droplet accumulation at 30 uM after 7 days by Oil red O and hematoxylin staining based assay relative to IDX control; format: functional, cell-based; conditions: time 7.0 day
Procedure, shortened: (§1)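 hBM-MSCs grown in low-glucose DMEM (1 g/L) with 10% FBS, Glutamax and penicillin-streptomycin, then differentiated in IDX medium containing compound, refreshed on days 3 and 6. On day 7, cells fixed in 10% neutral buffered formalin for 40 min and stained with 0.2% Oil Red O for 15 min, nuclei with hematoxylin. Dye eluted in isopropanol and read at 540 nm against IDX control.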

[4] = Induction of adiponectin biosynthesis in human BMMSC cells assessed as adiponectin level at 300 uM measured after 7 days by ELISA (IDX Control = 100 +/- 57 pg/ml); format: functional, Mesenchymal stem cells; conditions: time 7 day
Procedure, shortened: (§2)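 Human bone-marrow MSCs grown in low-glucose DMEM (1 g/L) with 10% FBS, 1% penicillin-streptomycin and 1% Glutamax. Compounds were given in adipogenic IDX medium, refreshed on days 3 and 6. On day 7, supernatant adiponectin was quantified by Quantikine ELISA against the IDX control. Mean ± SD, n = 3 independent experiments; one-way ANOVA with post-hoc tests.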

[5] = Induction of leptin biosynthesis in human BMMSC cells assessed as leptin level at 300 uM measured after 7 days by ELISA (RVB = 18 + /- 18 pg/ml); format: functional, Mesenchymal stem cells; conditions: time 7 day
[6] = Induction of adiponectin biosynthesis in human BMMSC cells assessed as fold increase in production at 30 uM measured after 7 days by ELISA relative to IDX control; format: functional, Mesenchymal stem cells; conditions: time 7 day, 168 h; procedure, shortened: as §2
[7] = Induction of leptin biosynthesis in human BMMSC cells assessed as fold increase in production at 30 uM measured after 10 days by ELISA relative to control; conditions: time 10 day
[8] = system: Mesenchymal stem cells; experiment: Induction of adipogenesis in human BMMSC cells assessed as increase in lipid droplet accumulation at 5 uM after 7 days by Oil red O and hematoxylin staining based assay relative to IDX control; format: functional, cell-based; conditions: time 7.0 day; procedure, shortened: as §1
[9] = Induction of adiponectin biosynthesis in human BMMSC cells assessed as adiponectin level at 5 uM measured after 7 days by ELISA (IDX Control = 100 +/- 57 pg/ml); format: functional, Mesenchymal stem cells; conditions: time 7 day; procedure, shortened: as §2
[10] = Induction of leptin biosynthesis in human BMMSC cells assessed as leptin level at 5 uM measured after 7 days by ELISA (RVB = 18 + /- 18 pg/ml); format: functional, Mesenchymal stem cells; conditions: time 7 day
[11] = Induction of adiponectin biosynthesis in human BMMSC cells assessed as adiponectin level measured after 7 days by ELISA; conditions: Mesenchymal stem cells, 168 h
[12] = Induction of leptin biosynthesis in human BMMSC cells assessed as leptin level at 1 uM measured after 7 days by ELISA (RVB = 18 + /- 18 pg/ml); format: functional, Mesenchymal stem cells; conditions: time 7 day

With `Cc1cc(O)c(C(=O)/C=C/c2ccsc2)c(=O)o1` the Activity [1] was 486 pg/mL and the Activity [2] was 193 pg/mL.

Molecule `Cc1cc(O)c(C(=O)/C=C/c2ccc(F)cc2)c(=O)o1` has an Activity [1] of 576 pg/mL and an Activity [2] of 30 pg/mL.

For `Cc1cc(O)c(C(=O)/C=C/c2ccoc2)c(=O)o1`, the Activity [1] was 320 pg/mL and the Activity [2] was 171 pg/mL.

In the case of `Cc1cc(O)c(C(=O)/C=C/c2c[nH]c3ccccc23)c(=O)o1`, the Activity [1] is reported as 396 pg/mL and the Activity [2] is reported as 41 pg/mL.

With `Cc1cc(O)c(C(=O)/C=C/c2ccc3c(c2)OCO3)c(=O)o1` the Activity [1] was 208 pg/mL and the Activity [2] was 91 pg/mL.

For `COc1cc(/C=C/C(=O)c2c(O)cc(C)oc2=O)ccc1O` (stereo in doubt; form 1) [listing 1 of 2 here], the Activity [3] was “Active”.

In the case of `CC(=O)Oc1ccccc1C(=O)O` [ASPIRIN], the Activity [4] is reported as 330 pg/mL and the Activity [5] is reported as 20 pg/mL.

In the case of `Cc1cc(O)c(C(=O)/C=C/c2ccc(O)c(O)c2)c(=O)o1`, the Activity [1] is reported as 243 pg/mL and the Activity [2] is reported as 16 pg/mL.

In the case of `COc1cc(/C=C/C(=O)c2c(O)cc(C)oc2=O)ccc1O` (stereo in doubt; form 2), the “fold change (FC)” value [6] is reported as 3.18, the Activity [1] is reported as 399 pg/mL and the Activity [2] is reported as 82 pg/mL. The “fold change (FC)” value [7] was 2.58.

For `CCc1ccc(CCOc2ccc(CC3SC(=O)NC3=O)cc2)nc1` (configuration not stated) [PIOGLITAZONE], the Activity [8] was “Active”, the Activity [9] was 812 pg/mL and the Activity [10] was 33 pg/mL. It also gave an EC50 [11] of 600 nM.

For `Cc1cc(O)c(C(=O)/C=C/c2cc(F)cc(F)c2)c(=O)o1`, the Activity [1] was 172 pg/mL and the Activity [2] was 33 pg/mL.

For `COc1ccc(Cl)cc1C(=O)NCCc1ccc(S(=O)(=O)NC(=O)NC2CCCCC2)cc1` [GLYBURIDE], the Activity [8] was “Active”, the Activity [9] was 475 pg/mL and the Activity [10] was 30 pg/mL.

`Cc1cc(O)c(C(=O)/C=C/c2ccccc2)c(=O)o1` showed an Activity [1] of 580 pg/mL and an Activity [2] of 38 pg/mL.

In the case of `COc1ccc(/C=C/C(=O)c2c(O)cc(C)oc2=O)cc1OC`, the Activity [1] is reported as 747 pg/mL and the Activity [2] is reported as 80 pg/mL.

With `C[C@@H]1C[C@H]2[C@@H]3CCC4=CC(=O)C=C[C@]4(C)[C@@]3(F)[C@@H](O)C[C@]2(C)[C@@]1(O)C(=O)CO` [DEXAMETHASONE] the Activity [12] was 632 pg/mL.

Molecule `Cc1cc(O)c(C(=O)/C=C/c2ccccn2)c(=O)o1` has an Activity [1] of 396 pg/mL and an Activity [2] of 95 pg/mL.

For `COc1cc(/C=C/C(=O)c2c(O)cc(C)oc2=O)ccc1O` (stereo in doubt; form 1) [listing 2 of 2 here], the “fold change (FC)” value [6] was 3.3.

For `COc1cc(/C=C/C(=O)c2c(O)cc(C)oc2=O)ccc1F`, the Activity [1] was 567 pg/mL and the Activity [2] was 40 pg/mL.

With `Cc1cc(O)c(C(=O)/C=C/c2ccc(F)c(F)c2)c(=O)o1` the Activity [1] was 432 pg/mL and the Activity [2] was 76 pg/mL.

With `Cc1cc(O)c(C(=O)/C=C/c2ccc(C)c(C)c2)c(=O)o1` the Activity [1] was 438 pg/mL and the Activity [2] was 17 pg/mL.
